Assays:
[1] = Partition coefficient measurement log Po/w; format: physicochemical
[2] = Plasma protein binding of the radio-complex; format: in vitro ADME; conditions: rat plasma, 37°C up to 1 hr
Summary of the method: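 Pellet re-suspended in 5% TCA and re-centrifuged. Precipitate and supernatant counted in a well-type gamma counter; binding given as protein-bound percent of total activity.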

[3] = Stability of the radio-complex with pH and time at room temperature; format: physicochemical
Summary of the method: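 Labelling: 7.4 MBq pertechnetate added to 20 µg test compound (10% ethanol) with 40 µg SnCl2·2H2O, pH 7, 10 min at room temperature in the dark. pH varied from 2 to 10 and room-temperature stability followed over time. Purity by ITLC: acetone (free pertechnetate) and pyridine:acetic acid:water 3:5:1.5 (hydrolysed fraction); strips counted with a gamma probe. Triplicates, one-way ANOVA.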

Paper electrophoresis = format: physicochemical; conditions: 300V, 1 h
Summary of the method: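 Radio-complex spotted at the central point of Whatman No. 1 paper, with sodium phosphate buffer as the mobile phase. Strip dried after the run and activity along it counted in a well-type gamma scintillation […]; the direction of migration indicates charge.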

[4] = Blood pharmacokinetics after intravenous administration; format: in vivo, rat; conditions: rats, i.v.
Summary of the method: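 Male Sprague Dawley rats (200–250 g) given 200 µCi of Tc-99m-labelled test compound via a penile vein. Blood drawn from the ocular vein at intervals over 0–120 min and counted in a well-type scintillation counter, expressed as counts per ml of blood. Peak times read from the activity–time curve.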

[5] = Bio-distribution in normal control rats; format: in vivo, rat; conditions: for ID/g Bladder / ID/g Bone / ID/g Brain / ID/g Heart / ID/g Kidney / ID/g Large intestine / ID/g Liver / ID/g Lung / ID/g Muscle / ID/g Prostate / ID/g Small intestine / ID/g Spleen / ID/g Stomach / ID/g Thyroid: normal control rats; for percent-specific uptake in the prostate: normal healthy rats
Summary of the method: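 Healthy adult male Sprague Dawley rats (6–7 weeks, 200–250 g) given 200 µCi of Tc-99m-labelled test compound intravenously via a penile vein. Animals sacrificed at several post-injection times (1, 2, 4 and 6 h). Organs excised, weighed and counted in a well scintillation counter. %ID/g calculated against a standard of the injected dose. n=3, mean ± SD, ANOVA.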

[6] = Bio-distribution in MNU + TP treated rats; format: in vivo, rat; conditions: for percent-specific uptake in the prostate: MNU + TP treated (carcinogen-induced) rats; for ID/g Bladder / ID/g Bone / ID/g Brain / ID/g Heart / ID/g Kidney / ID/g Large intestine / ID/g Liver / ID/g Lung / ID/g Muscle / ID/g Prostate / ID/g Small intestine / ID/g Spleen / ID/g Stomach / ID/g Thyroid: MNU + TP treated rats

Log Po/w [1]: 0.118 ± 0.045
Plasma protein binding [2]: 86.23 ± 7.08%
percent radiochemical purity ([3]; pH 2): 92.72%
percent radiochemical purity ([3]; pH 4): 97.24%
percent radiochemical yield ([3]; pH 10): 86.84%
charge of the radio-complex (Paper electrophoresis): neutral
time of first peak in blood [4]: 50 s
time of second peak in blood [4]: 50 min
ID/g Bladder ([5]; First h): 1.758±0.706 ID/g
ID/g Bladder ([5]; Fourth h): 1.121±0.896 ID/g
ID/g Bladder ([5]; Second h): 1.71±0.550 ID/g
ID/g Bladder ([5]; Sixth h): 1.840±0.724 ID/g
ID/g Bone ([5]; First h): 1.77±0.14 ID/g
ID/g Bone ([5]; Fourth h): 0.163±0.011 ID/g
ID/g Bone ([5]; Second h): 0.694±0.077 ID/g
ID/g Bone ([5]; Sixth h): 0.59±0.085 ID/g
ID/g Brain ([5]; First h): 0.217±0.065 ID/g
ID/g Brain ([5]; Fourth h): 0.133±0.027 ID/g
ID/g Brain ([5]; Second h): 0.064±0.005 ID/g
ID/g Brain ([5]; Sixth h): 0.096±0.074 ID/g
ID/g Heart ([5]; First h): 0.416±0.005 ID/g
ID/g Heart ([5]; Fourth h): 0.535±0.274 ID/g
ID/g Heart ([5]; Second h): 0.547±0.065 ID/g
ID/g Heart ([5]; Sixth h): 0.557±0.061 ID/g
ID/g Kidney ([5]; First h): 7.476±1.300 ID/g
ID/g Kidney ([5]; Fourth h): 13.726±2.948 ID/g
ID/g Kidney ([5]; Second h): 9.093±0.897 ID/g
ID/g Kidney ([5]; Sixth h): 15.403±2.545 ID/g
ID/g Large intestine ([5]; First h): 0.654±0.294 ID/g
ID/g Large intestine ([5]; Fourth h): 0.635±0.079 ID/g
ID/g Large intestine ([5]; Second h): 0.691±0.178 ID/g
ID/g Large intestine ([5]; Sixth h): 0.915±0.186 ID/g
ID/g Liver ([5]; First h): 4.44±0.836 ID/g
ID/g Liver ([5]; Fourth h): 9.423±1.188 ID/g
ID/g Liver ([5]; Second h): 5.293±1.504 ID/g
ID/g Liver ([5]; Sixth h): 13.303±1.618 ID/g
ID/g Lung ([5]; First h): 3.145±0.465 ID/g
ID/g Lung ([5]; Fourth h): 3.354±2.237 ID/g
ID/g Lung ([5]; Second h): 7.207±4.919 ID/g
ID/g Lung ([5]; Sixth h): 4.292±1.191 ID/g
ID/g Muscle ([5]; First h): 0.337±0.003 ID/g
ID/g Muscle ([5]; Fourth h): 0.126±0.015 ID/g
ID/g Muscle ([5]; Second h): 0.462±0.241 ID/g
ID/g Muscle ([5]; Sixth h): 0.160±0.06 ID/g
ID/g Prostate ([5]; First h): 0.303±0.017 ID/g
ID/g Prostate ([5]; Fourth h): 0.298±0.079 ID/g
ID/g Prostate ([5]; Second h): 0.518±0.133 ID/g
ID/g Prostate ([5]; Sixth h): 0.269±0.182 ID/g
ID/g Small intestine ([5]; First h): 0.639±0.277 ID/g
ID/g Small intestine ([5]; Fourth h): 0.659±0.150 ID/g
ID/g Small intestine ([5]; Second h): 1.276±0.526 ID/g
ID/g Small intestine ([5]; Sixth h): 0.944±0.074 ID/g
ID/g Spleen ([5]; First h): 4.002±0.245 ID/g
ID/g Spleen ([5]; Fourth h): 8.33±1.334 ID/g
ID/g Spleen ([5]; Second h): 5.816±0.886 ID/g
ID/g Spleen ([5]; Sixth h): 9.04±1.165 ID/g
ID/g Stomach ([5]; First h): 0.124±0.065 ID/g
ID/g Stomach ([5]; Fourth h): 0.094±0.045 ID/g
ID/g Stomach ([5]; Second h): 0.101±0.042 ID/g
ID/g Stomach ([5]; Sixth h): 0.091±0.013 ID/g
ID/g Thyroid ([5]; First h): 0.35±0.053 ID/g
ID/g Thyroid ([5]; Fourth h): 0.422±0.095 ID/g
ID/g Thyroid ([5]; Second h): 0.512±0.106 ID/g
ID/g Thyroid ([5]; Sixth h): 0.031±0.007 ID/g
percent-specific uptake in the prostate ([5]; 1 h after administration): 0.303%
percent-specific uptake in the prostate ([5]; 2 h after administration): 0.518%
percent-specific uptake in the prostate ([5]; 4 h after administration): 0.298%
percent-specific uptake in the prostate ([5]; 6 h after administration): 0.269%
ID/g Bladder ([6]; First h): 1.465±0.175 ID/g
ID/g Bladder ([6]; Fourth h): 0.897±0.456 ID/g
ID/g Bladder ([6]; Second h): 0.979±0.247 ID/g
ID/g Bladder ([6]; Sixth h): 0.871±0.578 ID/g
ID/g Bone ([6]; First h): 0.437±0.237 ID/g
ID/g Bone ([6]; Fourth h): 2.24±1.062 ID/g
ID/g Bone ([6]; Second h): 1.381±0.609 ID/g
ID/g Bone ([6]; Sixth h): 2.038±1.163 ID/g
ID/g Brain ([6]; First h): 0.139±0.124 ID/g
ID/g Brain ([6]; Fourth h): 0.149±0.085 ID/g
ID/g Brain ([6]; Second h): 0.257±0.139 ID/g
ID/g Brain ([6]; Sixth h): 0.132±0.048 ID/g
ID/g Heart ([6]; First h): 0.045±0.036 ID/g
ID/g Heart ([6]; Fourth h): 0.231±0.171 ID/g
ID/g Heart ([6]; Second h): 0.404±0.217 ID/g
ID/g Heart ([6]; Sixth h): 0.337±0.054 ID/g
ID/g Kidney ([6]; First h): 6.283±0.746 ID/g
ID/g Kidney ([6]; Fourth h): 7.836±1.861 ID/g
ID/g Kidney ([6]; Second h): 7.37±1.162 ID/g
ID/g Kidney ([6]; Sixth h): 8.08±1.784 ID/g
ID/g Large intestine ([6]; First h): 0.264±0.121 ID/g
ID/g Large intestine ([6]; Fourth h): 0.878±0.439 ID/g
ID/g Large intestine ([6]; Second h): 0.383±0.034 ID/g
ID/g Large intestine ([6]; Sixth h): 0.973±0.641 ID/g
ID/g Liver ([6]; First h): 3.48±0.676 ID/g
ID/g Liver ([6]; Fourth h): 8.693±0.784 ID/g
ID/g Liver ([6]; Second h): 6.767±0.496 ID/g
ID/g Liver ([6]; Sixth h): 9.673±0.457 ID/g
ID/g Lung ([6]; First h): 2.903±0.553 ID/g
ID/g Lung ([6]; Fourth h): 1.263±0.253 ID/g
ID/g Lung ([6]; Second h): 2.44±0.216 ID/g
ID/g Lung ([6]; Sixth h): 1.2±0.07 ID/g
ID/g Muscle ([6]; First h): 0.097±0.075 ID/g
ID/g Muscle ([6]; Fourth h): 0.330±0.194 ID/g
ID/g Muscle ([6]; Second h): 0.262±0.023 ID/g
ID/g Muscle ([6]; Sixth h): 0.310±0.022 ID/g
ID/g Prostate ([6]; First h): 0.913±0.172 ID/g
ID/g Prostate ([6]; Fourth h): 0.857±0.091 ID/g
ID/g Prostate ([6]; Second h): 0.825±0.110 ID/g
ID/g Prostate ([6]; Sixth h): 0.673±0.064 ID/g
ID/g Small intestine ([6]; First h): 0.482±0.554 ID/g
ID/g Small intestine ([6]; Fourth h): 0.400±0.015 ID/g
ID/g Small intestine ([6]; Second h): 0.563±0.037 ID/g
ID/g Small intestine ([6]; Sixth h): 0.378±0.193 ID/g
ID/g Spleen ([6]; First h): 3.873±0.600 ID/g
ID/g Spleen ([6]; Fourth h): 4.61±0.026 ID/g
ID/g Spleen ([6]; Second h): 6.76±0.911 ID/g
ID/g Spleen ([6]; Sixth h): 8.77±0.645 ID/g
ID/g Stomach ([6]; First h): 0.142±0.038 ID/g
ID/g Stomach ([6]; Fourth h): 0.112±0.033 ID/g
ID/g Stomach ([6]; Second h): 0.091±0.029 ID/g
ID/g Stomach ([6]; Sixth h): 0.069±0.023 ID/g
ID/g Thyroid ([6]; First h): 0.356±0.163 ID/g
ID/g Thyroid ([6]; Fourth h): 0.654±0.099 ID/g
ID/g Thyroid ([6]; Second h): 0.698±0.037 ID/g
ID/g Thyroid ([6]; Sixth h): 0.684±0.198 ID/g
Substance: Tc-99m-17-oxo-17a-aza-D-homo-5-androsten-3 β-ylphenoxyacetate [Tc-99m-17a-aza steroid]
percent-specific uptake in the prostate ([6]; 1 h after administration): 0.913%
percent-specific uptake in the prostate ([6]; 2 h after administration): 0.825%
percent-specific uptake in the prostate ([6]; 4 h after administration): 0.857%
percent-specific uptake in the prostate ([6]; 6 h after administration): 0.673%
